# Results as given in PMC4969713 (Journal of Alzheimer's Disease, 2016).
# Counter-ions that a name gives are not always drawn.
# Experiments:
# [1] = Biodistribution of [3H]AVN-101 in rat organs; assay type: in vivo, Wistar rats; conditions: for concentration in Blood / concentration in Brain / concentration in Heart / concentration in Kidneys / concentration in Liver / concentration in Lungs / concentration in Spleen: [3H] label; for accumulation in brain higher than in blood: 4 h
# [2] = Maximum tolerated dose, 5-day oral; assay type: in vivo, mice; conditions: male, CD1, mouse, in vivo, po
# How it was run: (§1)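 Male CD1 mice received test compound in sterile water orally at 10, 30 or 60 mg/kg once daily for 5 days (n = 8 per group). Body weight and deaths were recorded daily, followed by a 2-week observation phase. MTD was taken as the highest dose causing neither mortality nor body-weight loss.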
# male CD1 mice = experiment: Maximum tolerated dose, 5-day oral; assay type: in vivo
# How it was run: as §1
# [3] = Metabolism in human liver S9 fraction; assay type: in vitro ADME; conditions: for half-life at 1 µM / half-life at 2 µM: human, liver S9 fraction
# hKvLQT1-hminK (IKs) = hKvLQT1-hminK (IKs) (Homo sapiens, UniProt P51787); experiment: Cardiac channel inhibition, IKs; assay type: cell-based
# Sequence of hKvLQT1-hminK (IKs) (P51787 whole entry): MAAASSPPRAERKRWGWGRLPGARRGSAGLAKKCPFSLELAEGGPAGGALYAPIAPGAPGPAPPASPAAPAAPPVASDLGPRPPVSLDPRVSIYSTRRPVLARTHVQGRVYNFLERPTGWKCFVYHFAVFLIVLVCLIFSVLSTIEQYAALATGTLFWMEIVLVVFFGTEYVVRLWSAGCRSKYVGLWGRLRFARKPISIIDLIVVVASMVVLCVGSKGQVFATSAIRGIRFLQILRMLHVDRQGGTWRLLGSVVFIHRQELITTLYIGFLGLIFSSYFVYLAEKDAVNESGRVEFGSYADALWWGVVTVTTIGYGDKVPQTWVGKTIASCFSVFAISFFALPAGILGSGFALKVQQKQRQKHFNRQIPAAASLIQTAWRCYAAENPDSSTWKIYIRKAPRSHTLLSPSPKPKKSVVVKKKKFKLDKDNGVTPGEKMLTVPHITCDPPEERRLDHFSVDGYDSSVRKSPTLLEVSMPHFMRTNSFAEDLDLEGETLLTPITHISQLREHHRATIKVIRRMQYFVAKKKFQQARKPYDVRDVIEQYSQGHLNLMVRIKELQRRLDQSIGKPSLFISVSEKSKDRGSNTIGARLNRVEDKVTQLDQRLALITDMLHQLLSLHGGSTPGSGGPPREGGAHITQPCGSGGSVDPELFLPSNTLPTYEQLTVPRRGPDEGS
# CYP3A4 = CYP3A4 (Homo sapiens, UniProt P08684); experiment: Metabolism by recombinant CYP3A4; assay type: in vitro ADME
# Sequence of CYP3A4 (P08684 whole entry): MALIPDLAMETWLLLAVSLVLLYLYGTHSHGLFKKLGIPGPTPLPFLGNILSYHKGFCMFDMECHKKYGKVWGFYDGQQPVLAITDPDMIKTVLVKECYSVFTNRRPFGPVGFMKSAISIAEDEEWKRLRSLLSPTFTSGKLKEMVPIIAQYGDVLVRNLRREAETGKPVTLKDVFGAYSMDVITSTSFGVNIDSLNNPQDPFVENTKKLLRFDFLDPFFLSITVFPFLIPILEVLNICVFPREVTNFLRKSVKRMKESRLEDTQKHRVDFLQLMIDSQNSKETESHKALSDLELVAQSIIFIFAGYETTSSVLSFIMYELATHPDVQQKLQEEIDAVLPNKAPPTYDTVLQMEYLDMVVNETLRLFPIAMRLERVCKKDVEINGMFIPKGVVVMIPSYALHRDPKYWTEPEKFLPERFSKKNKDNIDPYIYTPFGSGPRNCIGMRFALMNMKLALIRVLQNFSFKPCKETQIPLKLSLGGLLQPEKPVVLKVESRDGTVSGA
# Sprague Dawley rats = experiment: Passive avoidance, scopolamine-induced amnesia, rats; assay type: in vivo; conditions: 0.05 mg/kg IP
# [4] = Metabolism in rat liver S9 fraction; assay type: in vitro ADME; conditions: for half-life at 1 µM / half-life at 2 µM: rat, liver S9 fraction
# 5-HT5A receptor = 5-HT5A receptor (Homo sapiens, UniProt P47898); experiment: Radioligand binding competition, 5-HT5A
# Sequence of 5-HT5A receptor (P47898 whole entry): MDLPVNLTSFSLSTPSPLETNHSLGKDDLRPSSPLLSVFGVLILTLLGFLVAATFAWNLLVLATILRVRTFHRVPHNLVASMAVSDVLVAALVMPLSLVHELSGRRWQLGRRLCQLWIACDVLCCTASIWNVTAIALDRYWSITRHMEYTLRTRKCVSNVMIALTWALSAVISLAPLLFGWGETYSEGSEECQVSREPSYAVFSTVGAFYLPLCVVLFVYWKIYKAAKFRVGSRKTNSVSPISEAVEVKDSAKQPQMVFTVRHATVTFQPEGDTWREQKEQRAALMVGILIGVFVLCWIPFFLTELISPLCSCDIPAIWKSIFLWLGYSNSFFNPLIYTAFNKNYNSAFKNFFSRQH
# [5] = tested on: Salmonella typhimurium strains: TA98, TA1535, and TA1537; experiment: Ames MPF test; assay type: cell-based; conditions: AVN-101 highest concentration 50μM
# How it was run: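 Run per kit manual in the Ames MPF fluctuation format with histidine-dependent strains TA98, TA1535 and TA1537. Test compound reached a highest concentration of 50 μM. Strain-specific positive controls: 4-nitro-o-phenylenediamine 15 μg/mL (TA98), sodium azide 2 μg/mL (TA1535), 9-aminoacridine 50 μg/mL (TA1537). Reverse mutation rate recorded.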
# Adrenergic α2C = Adrenergic α2C (Homo sapiens, UniProt P18825); experiment: Radioligand competition, adrenergic α2C; assay type: binding
# Sequence of Adrenergic α2C (P18825 whole entry): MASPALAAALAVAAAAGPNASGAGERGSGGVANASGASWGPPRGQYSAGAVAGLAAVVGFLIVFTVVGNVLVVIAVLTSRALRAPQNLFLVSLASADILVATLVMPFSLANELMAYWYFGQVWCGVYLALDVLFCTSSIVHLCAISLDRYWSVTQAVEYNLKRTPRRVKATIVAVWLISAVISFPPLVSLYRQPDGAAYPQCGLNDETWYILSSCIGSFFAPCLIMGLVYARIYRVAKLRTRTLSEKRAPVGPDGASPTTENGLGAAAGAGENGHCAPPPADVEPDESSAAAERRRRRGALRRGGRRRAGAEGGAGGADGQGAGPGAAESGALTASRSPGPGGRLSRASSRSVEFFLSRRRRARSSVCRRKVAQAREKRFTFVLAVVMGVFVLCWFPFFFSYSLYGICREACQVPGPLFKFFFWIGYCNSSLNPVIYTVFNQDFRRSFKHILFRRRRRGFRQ
# [6] = Stability in aqueous solutions; assay type: physicochemical; conditions: 72 h, room temperature
# How it was run: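 Test compound was incubated for 72 h at room temperature. Media were distilled water, salt solution at pH 4.0 or pH 7.0, and physiological solution at pH 7.4. Read-out was the fraction of the original concentration remaining.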
# [7] = Stability in murine blood plasma; assay type: in vitro ADME, mouse; conditions: 30-min incubation, room temperature
# [8] = tested on: calcium channels of L type; experiment: Target panel binding, calcium channel L type
# [9] = Pharmacokinetics in Rhesus monkeys; assay type: in vivo; conditions: for AUC / Cmax / k el / half-life: rhesus monkey, in vivo; for k el: Kel
# BALB/c mice = experiment: Open Field test; assay type: in vivo; conditions: IP; Lorazepam 0.05 mg/kg, AVN-101 0.2 mg/kg
# How it was run: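 Male BALB/c mice received lorazepam 30 min or test compound 5 min before testing; controls received saline, with at least 8 per group. Time in the central zone was recorded during a 10-min exploration. Comparison with the control group used ANOVA with Fisher LSD.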
# CYP1A2 = CYP1A2 (Homo sapiens, UniProt P05177); experiment: Metabolism by recombinant CYP1A2; assay type: in vitro ADME
# Sequence of CYP1A2 (P05177 whole entry): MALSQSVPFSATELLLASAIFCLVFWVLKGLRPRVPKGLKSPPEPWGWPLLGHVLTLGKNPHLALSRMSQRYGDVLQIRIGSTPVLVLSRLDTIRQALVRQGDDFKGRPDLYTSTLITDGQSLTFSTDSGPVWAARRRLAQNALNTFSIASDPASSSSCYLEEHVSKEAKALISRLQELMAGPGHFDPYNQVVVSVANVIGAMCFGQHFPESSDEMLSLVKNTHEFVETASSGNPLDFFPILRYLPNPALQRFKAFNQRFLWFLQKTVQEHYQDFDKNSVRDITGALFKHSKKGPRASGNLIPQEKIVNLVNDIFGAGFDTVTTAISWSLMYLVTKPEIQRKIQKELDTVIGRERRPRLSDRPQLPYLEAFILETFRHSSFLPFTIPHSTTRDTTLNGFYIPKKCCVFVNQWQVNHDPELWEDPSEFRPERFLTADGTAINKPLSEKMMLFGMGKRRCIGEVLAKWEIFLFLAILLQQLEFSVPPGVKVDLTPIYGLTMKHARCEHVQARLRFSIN
# histamine H2 receptor = histamine H2 receptor (Homo sapiens, UniProt P25021); experiment: Radioligand binding competition, histamine H2
# Sequence of histamine H2 receptor (P25021 whole entry): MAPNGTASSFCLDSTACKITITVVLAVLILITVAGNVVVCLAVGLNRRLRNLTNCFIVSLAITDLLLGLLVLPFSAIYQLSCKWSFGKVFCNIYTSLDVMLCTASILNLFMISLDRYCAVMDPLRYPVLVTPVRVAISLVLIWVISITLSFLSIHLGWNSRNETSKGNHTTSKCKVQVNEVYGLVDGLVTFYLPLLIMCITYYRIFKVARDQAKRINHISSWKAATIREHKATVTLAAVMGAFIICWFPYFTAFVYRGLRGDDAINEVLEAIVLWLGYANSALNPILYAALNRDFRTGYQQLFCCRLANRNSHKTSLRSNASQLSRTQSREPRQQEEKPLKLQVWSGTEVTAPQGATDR
# [10] = Phase I pharmacokinetics, single PO dose; assay type: in vivo, human; conditions: human, blood, po
# [11] = iv, 2 mg/kg, monkey 34887, IV 2 mg/kg
# [12] = iv, 2 mg/kg, monkey 35188, IV 2 mg/kg
# [13] = po, 10 mg/kg, Mean, PO 10 mg/kg
# [14] = po, 10 mg/kg, monkey 34920, PO 10 mg/kg
# [15] = po, 10 mg/kg, monkey 35189, PO 10 mg/kg
compound,measurement,setting,value
"Cc1ccc2c(c1)c1c(n2CCc2ccccc2)CCN(C)C1 [AVN-101, 2,8-dimethyl-5-penethyl-2,3,4,5-tetra-hydro-1h-pyrido[[4,3-B]]indole hydrochloride]",concentration in Blood,[1]; 4 h after IV 5 mg/kg,360 ± 10 ng/mL
same,concentration in Brain,[1]; 4 h after IV 5 mg/kg,9440 ± 360 ng/mL
same,concentration in Heart,[1]; 4 h after IV 5 mg/kg,9240 ± 230 ng/mL
same,concentration in Kidneys,[1]; 4 h after IV 5 mg/kg,6500 ± 200 ng/mL
same,concentration in Liver,[1]; 4 h after IV 5 mg/kg,5300 ± 160 ng/mL
same,concentration in Lungs,[1]; 4 h after IV 5 mg/kg,8960 ± 110 ng/mL
same,concentration in Spleen,[1]; 4 h after IV 5 mg/kg,5940 ± 150 ng/mL
same,concentration in Blood,[1]; 4 h after PO 10 mg/kg,460 ± 10 ng/mL
same,concentration in Brain,[1]; 4 h after PO 10 mg/kg,6240 ± 240 ng/mL
same,concentration in Heart,[1]; 4 h after PO 10 mg/kg,3280 ± 150 ng/mL
same,concentration in Kidneys,[1]; 4 h after PO 10 mg/kg,4700 ± 220 ng/mL
same,concentration in Liver,[1]; 4 h after PO 10 mg/kg,3780 ± 130 ng/mL
same,concentration in Lungs,[1]; 4 h after PO 10 mg/kg,3200 ± 230 ng/mL
same,concentration in Spleen,[1]; 4 h after PO 10 mg/kg,3740 ± 150 ng/mL
same,accumulation in brain higher than in blood,[1]; IV,26 fold
same,accumulation in brain higher than in blood,[1]; PO,13 fold
same,"IV/PO, normalized, Kidneys",[1]; normalized by dose,2.77
same,"IV/PO, normalized, Spleen",[1]; normalized by dose,3.18
same,"Organ bioavailability, Blood","[1]; rat, in vivo",63.9%
same,"Organ bioavailability, Brain","[1]; rat, in vivo",33.0%
same,"Organ bioavailability, Heart","[1]; rat, in vivo",17.7%
same,"Organ bioavailability, Kidneys","[1]; rat, in vivo",36.2%
same,"Organ bioavailability, Liver","[1]; rat, in vivo",35.6%
same,"Organ bioavailability, Lungs","[1]; rat, in vivo",17.9%
same,"Organ bioavailability, Spleen","[1]; rat, in vivo",31.5%
same,MTD at 5 days,[2],10 to 30 mg/kg
same,mortality,male CD1 mice; 30 mg/kg PO once daily for 5 days,12.5%
same,mortality,male CD1 mice; 60 mg/kg PO once daily for 5 days,50%
same,body weight,"male CD1 mice; 60 mg/kg, starting from the 4th day",statistically significant weight loss
same,half-life at 1 µM,"[3]; T1/2, +NADPH+UDPGA",0.437 h
same,half-life at 2 µM,"[3]; T1/2, +NADPH+UDPGA",0.982 h
same,half-life at 1 µM,"[3]; T1/2, +NADPH",0.413 h
same,half-life at 2 µM,"[3]; T1/2, +NADPH",1.45 h
same,metabolism with UDPGA only,[3]; phase 2 co-factor UDPGA only,no metabolism
same,IC50,hKvLQT1-hminK (IKs),22.5 µM
same,inhibition at 31.6 µM,hKvLQT1-hminK (IKs); read-out: % Inhibition at 31.6μM,55%
same,"remaining at 0.5 h, 2 µM",CYP3A4,2%
same,reversal of pro-amnesic action of Scopolamine,Sprague Dawley rats,significantly reverse
same,metabolism with UDPGA only,[4]; phase 2 co-factor UDPGA only,no metabolism
same,half-life at 1 µM,"[4]; T1/2, +NADPH+UDPGA",0.96 min
same,half-life at 2 µM,"[4]; T1/2, +NADPH+UDPGA",2.34 min
same,half-life at 1 µM,"[4]; T1/2, +NADPH",1.22 min
same,half-life at 2 µM,"[4]; T1/2, +NADPH",2.36 min
same,Ki,5-HT5A receptor,0.0208 µM
same,mutagenicity (reverse mutation rate),[5],produced no mutagenesis
same,Ki,Adrenergic α2C,0.00041 to 0.0036 µM
same,fraction of original concentration,[6]; distilled water,97.03%
same,fraction of original concentration,[6]; physiological solution pH 7.4,99.38%
same,fraction of original concentration,[6]; salt solution pH 4.0,98.05%
same,fraction of original concentration,[6]; salt solution pH 7.0,99.95%
same,residual amount of original compound,[7],16%
same,binding,[8],does not bind
same,Fabs,"[9]; PO 10 mg/kg vs IV 2 mg/kg, mean",15.3%
same,AUC,"[9]; iv, 2 mg/kg, AUC0 ⟶t, Mean, IV 2 mg/kg",426 ng·h/mL
same,AUC,"[9]; iv, 2 mg/kg, AUC0 ⟶t, monkey 34887, IV 2 mg/kg",356 ng·h/mL
same,AUC,"[9]; iv, 2 mg/kg, AUC0 ⟶t, monkey 35188, IV 2 mg/kg",496 ng·h/mL
same,AUC,"[9]; iv, 2 mg/kg, AUC0 ⟶∞, Mean, IV 2 mg/kg",792 ng·h/mL
same,AUC,"[9]; iv, 2 mg/kg, AUC0 ⟶∞, monkey 34887, IV 2 mg/kg",388 ng·h/mL
same,AUC,"[9]; iv, 2 mg/kg, AUC0 ⟶∞, monkey 35188, IV 2 mg/kg",1200 ng·h/mL
same,Cmax,"[9]; iv, 2 mg/kg, Mean, IV 2 mg/kg",324 ng/mL
same,Cmax,[9]; [11],304 ng/mL
same,Cmax,[9]; [12],345 ng/mL
same,k el,"[9]; iv, 2 mg/kg, Mean, IV 2 mg/kg",0.000208 s⁻¹
same,k el,[9]; [11],0.000347 s⁻¹
same,k el,[9]; [12],7.17e-05 s⁻¹
same,half-life,"[9]; iv, 2 mg/kg, T1/2, Mean, IV 2 mg/kg",1.63 h
same,half-life,"[9]; iv, 2 mg/kg, T1/2, monkey 34887, IV 2 mg/kg",0.55 h
same,half-life,"[9]; iv, 2 mg/kg, T1/2, monkey 35188, IV 2 mg/kg",2.7 h
same,AUC,"[9]; po, 10 mg/kg, AUC0 ⟶t, Mean, PO 10 mg/kg",360 ng·h/mL
same,AUC,"[9]; po, 10 mg/kg, AUC0 ⟶t, monkey 34920, PO 10 mg/kg",321 ng·h/mL
same,AUC,"[9]; po, 10 mg/kg, AUC0 ⟶t, monkey 35189, PO 10 mg/kg",398 ng·h/mL
same,AUC,"[9]; po, 10 mg/kg, AUC0 ⟶∞, Mean, PO 10 mg/kg",606 ng·h/mL
same,AUC,"[9]; po, 10 mg/kg, AUC0 ⟶∞, monkey 34920, PO 10 mg/kg",637 ng·h/mL
same,AUC,"[9]; po, 10 mg/kg, AUC0 ⟶∞, monkey 35189, PO 10 mg/kg",575 ng·h/mL
same,Cmax,[9]; [13],66 ng/mL
same,Cmax,[9]; [14],53 ng/mL
same,Cmax,[9]; [15],79 ng/mL
same,k el,[9]; [13],3.67e-05 s⁻¹
same,k el,[9]; [14],2.67e-05 s⁻¹
same,k el,[9]; [15],4.5e-05 s⁻¹
same,half-life,"[9]; po, 10 mg/kg, T1/2, Mean, PO 10 mg/kg",5.77 h
same,half-life,"[9]; po, 10 mg/kg, T1/2, monkey 34920, PO 10 mg/kg",7.3 h
same,half-life,"[9]; po, 10 mg/kg, T1/2, monkey 35189, PO 10 mg/kg",4.25 h
same,time spent in the central area,BALB/c mice,significant anxiolytic effect
same,"remaining at 0.5 h, 2 µM",CYP1A2,46%
same,Ki,histamine H2 receptor,0.089 µM
same,AUC,[10]; 2 mg,0.0946 ± 0.0268 ng·h/mL
same,Cmax,[10]; 2 mg,0.00579 ± 0.0029 ng/mL
same,half-life,[10]; 2 mg,14.1 ± 10.2 h
same,AUC,[10]; 4 mg,0.211 ± 0.0862 ng·h/mL
same,half-life,[10]; 4 mg,8.15 ± 2.23 h
same,AUC,[10]; 10 mg,0.462 ± 0.207 ng·h/mL
same,Cmax,[10]; 10 mg,0.0537 ± 0.0318 ng/mL
same,half-life,[10]; 10 mg,10.2 ± 2.55 h
same,AUC,[10]; 20 mg,0.843 ± 0.333 ng·h/mL
same,Cmax,[10]; 20 mg,0.0841 ± 0.0462 ng/mL
same,half-life,[10]; 20 mg,8.18 ± 2.09 h
same,Tmax,[10]; male,~1 h
same,half-life,[10]; male,8 to 14 h
